Experimental data pooled from the literature.
Lines come from different studies, so protocols differ.
Method: competition with immobilised ligand
RPS6KA5 C-terminal kinase domain: Ribosomal protein S6 kinase alpha-5, C-terminal kinase domain (RPS6KA5, Homo sapiens, UniProt O75582)
RPS6KA5 N-terminal kinase domain: Ribosomal protein S6 kinase alpha-5, N-terminal kinase domain (RPS6KA5, Homo sapiens, UniProt O75582)

SMILES	target	effect on	concentration	remaining binding [%]
O=C(NCCCN1CCOCC1)c1ccc(Nc2nccc(-c3cc4ccccc4s3)n2)cc1	RPS6KA5 C-terminal kinase domain	binding	1 µM	100
CN(C)c1nccc(-c2cnc3ncccn23)n1	RPS6KA5 C-terminal kinase domain	binding	1 µM	100
O=C(NCC1CCOCC1)c1n[nH]cc1NC(=O)c1c(F)cccc1F	RPS6KA5 C-terminal kinase domain	binding	1 µM	94
Cc1nc(C2CCN(C(=O)c3ccc(OC(F)(F)F)cc3N)CC2)c2ncc(N3CCN(C)CC3)cc2n1	RPS6KA5 N-terminal kinase domain	cell-free assay	1 µM	100
c1cnn2ncc(-c3ccnc(N4CCC45COC5)n3)c2c1	RPS6KA5 N-terminal kinase domain	binding	1 µM	100
COc1ncc2cc3ccccc3nc2c1C#N	RPS6KA5 C-terminal kinase domain	cell-free assay	5 µM	88
CC1=C(C#N)C(c2ccc3c(c2)c(NC(=O)c2ccccc2C)nn3C)C(C#N)=C(C)N1	RPS6KA5 N-terminal kinase domain	cell-free assay	1 µM	91
C[C@@H](c1ccc(-n2cnc3c(N)ncnc32)cc1)N1CCc2nn(C)c(Cc3ccccc3)c2C1=O	RPS6KA5 C-terminal kinase domain	binding	0.1 µM	92
CC(=O)N1CCC(c2ccc(C(=O)NC3=NCCN3)cc2C(F)(F)F)CC1	RPS6KA5 C-terminal kinase domain	cell-free assay	1 µM	70
COc1cnc(Nc2cccc(S(N)(=O)=O)c2)nc1N1CCN(c2ccccc2)CC1	RPS6KA5 N-terminal kinase domain	binding	1 µM	92
O=C(c1ccc(Nc2ncc(Cl)c(-c3ccc(Cl)s3)n2)cc1)N1CCC(N2CCCC2)CC1	RPS6KA5 C-terminal kinase domain	binding	1 µM	48
CCC(=N\O)/C(C)=C/c1ccc(F)cc1	RPS6KA5 N-terminal kinase domain	cell-free assay	1 µM	100
CC1CCCN1c1nccc(-c2cnn3ncccc23)n1 (centres unmarked)	RPS6KA5 N-terminal kinase domain	binding	1 µM	100
NS(=O)(=O)c1cc(NC(=O)C2(c3ccccc3Cl)CC2)ccc1Oc1cccc(Cl)c1	RPS6KA5 N-terminal kinase domain	cell-free assay	1 µM	100
N[C@@H]1CCN(c2nccc(-c3cnn4ncccc34)n2)C1	RPS6KA5 N-terminal kinase domain	binding	1 µM	94
Cc1noc([C@H]2C[C@@H](c3ccc(C(F)(F)F)cc3)CN(C(=O)N3CCS(=O)(=O)C3)C2)n1	RPS6KA5 C-terminal kinase domain	cell-free assay	1 µM	100
COc1ccnn2ncc(-c3ccnc(N(C)C)n3)c12	RPS6KA5 C-terminal kinase domain	binding	1 µM	100
COc1cnc(Nc2cccc(S(N)(=O)=O)c2)nc1N1CCN(c2ccccc2)C(=O)C1	RPS6KA5 N-terminal kinase domain	binding	1 µM	99
C[C@H]1CCN(c2nccc(-c3cnn4ncccc34)n2)C1	RPS6KA5 C-terminal kinase domain	binding	1 µM	100
O=C(c1ccc(Nc2nccc(-c3cc4ccccc4s3)n2)cc1)N1CCC(N2CCCC2)CC1	RPS6KA5 C-terminal kinase domain	binding	1 µM	86
